# Screening results deposited in PubChem BioAssay by several laboratories.
# Compounds with a hit are over-represented: about 4.5% of the library has one in this group of screens.
# MrgX1 PAM: human MrgX1 positive allosteric modulation, primary screen | Q96LB2 | MrgX1-HEK293, Fluo-4 calcium flux, FDSS; hits give high values | B-score at 10 µM | hit rate 0.63% among 310,000 | AID 588675;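 active means plate-corrected calcium response at least 3 library SD above typical, normal starting fluorescence, not activating the receptor alone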;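 further: compound read alongside a low EC10 to EC30 dose of BAM8-22 agonist; peak minus trough fluorescence over baseline measured at the second addition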
# RGS4 block: human RGS4 inhibition; HEK293 M3R/RGS4 inducible, Fluo-4 calcium flux; hits give high values; triggered by carbachol at its EC20; B-score at 10 µM; hit rate 0.45% among 310,000; AID 463165;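 active means B-score, a plate-corrected calcium signal, over three deviations above library mean, with baseline fluorescence within five deviations of library mean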;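 further: RGS4 expression induced by doxycycline in cells with stable M3 receptor; B-score is computed from the integrated fluorescence ratio over baseline after carbachol; higher B-score means a larger calcium signal and so more RGS4 inhibition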
# Target sequence (P49798 whole entry, looked up): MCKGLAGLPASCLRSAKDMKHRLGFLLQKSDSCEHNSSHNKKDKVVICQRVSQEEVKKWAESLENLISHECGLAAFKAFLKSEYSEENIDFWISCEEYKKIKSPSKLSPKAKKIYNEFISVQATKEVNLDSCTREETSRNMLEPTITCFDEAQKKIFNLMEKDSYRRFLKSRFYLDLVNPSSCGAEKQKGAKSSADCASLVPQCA
# MrgX1 antag: blocks BAM8-22 activation of human MrgX1 receptor; Q96LB2; MRGX1-HEK293 calcium flux, Fluo-4, BAM8-22 antagonism; hits give low values; B-score at 10 µM; hit rate 1.3% among 310,000; AID 588676;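 active means calcium-response B-score plate-corrected more than 3 library SD below zero, starting fluorescence within 5 deviations, no agonist response on first addition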;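 further: peak minus trough fluorescence over baseline after final BAM8-22 challenge near maximal dose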
# PHOSPHO1 block: PHOSPHO1 (human) inhibition. Q8TCT1. recombinant PHOSPHO1, absorbance phosphatase assay. inhibition, % at 13.3 µM. hit rate 1.1% among 290,000. AID 1565; in the data active means inhibition above about 60%
# Target sequence (Q8TCT1 whole entry, looked up): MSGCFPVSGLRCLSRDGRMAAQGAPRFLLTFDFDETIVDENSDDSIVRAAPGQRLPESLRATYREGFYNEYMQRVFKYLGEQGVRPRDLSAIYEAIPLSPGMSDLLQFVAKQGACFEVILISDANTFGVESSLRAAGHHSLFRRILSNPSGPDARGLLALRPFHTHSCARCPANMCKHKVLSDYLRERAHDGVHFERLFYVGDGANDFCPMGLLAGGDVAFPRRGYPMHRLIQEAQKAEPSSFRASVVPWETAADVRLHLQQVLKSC
# RGS4 pot: potentiators or activators of RGS4. AID 463111. B-score at 10 µM. HEK293 M3R/inducible RGS4, carbachol calcium flux Fluo4; hits give low values. hit rate 0.92% among 310,000;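 active means B-score of the integrated calcium signal more than 4 SD below the library mean, with starting fluorescence not abnormally high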;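 further: negative B-score means reduced calcium response which marks RGS4 activation or potentiation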
#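 Material: Inducible-RGS4 HEK293 cells carrying M3 receptor; also added: carbachol at ECmax as muscarinic agonist stimulus; incubation: compound preincubation 20 min at room temperature before agonist; signal: Fluo4-AM (2 µM) calcium-flux fluorescence, kinetic read; measure: integrated calcium ratio converted to B score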
# MrgX1 agonist: agonists of human MrgX1 receptor; Q96LB2; MrgX1-HEK293 cells, Fluo-4 calcium fluorescence, agonist mode; hits give high values; B-score at 10 µM; hit rate 0.44% among 310,000; AID 588627;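 active means calcium response B-score plate-corrected fluorescence ratio at least 3 library SD, with starting fluorescence B-score inside 5 SD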
#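 Test system: HEK293 cells stably expressing human MrgX1 receptor; amount: 15,000 cells per well; doses: compound delivered in addition one of three; times: overnight plating before 1 h dye loading; detection: Fluo-4 NW calcium-flux fluorescence, kinetic read; read-out basis: B-scored fluorescence response ratio; controls: positive and negative controls per plate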
# RGS4 block valid: RGS4 inhibitor validation; hit rate 65% among 1,700; calcium response, % at 10 µM; HEK293 M3R/RGS4, carbachol calcium Fluo-4 fluorescence; carbachol added at its EC20; 0 = buffer wells, 100 = carbachol control; AID 492999; shares compounds with RGS4 block;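 active means duplicate-averaged calcium response above the buffer-only control mean plus 5 SD of those controls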;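 further: integrated fluorescence ratio F max minus min over baseline F0; higher response in RGS4-induced cells means RGS4 inhibition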
# M3R Ca ctr: non-induced cell nonspecific activity of RGS4 inhibitors | shares compounds with RGS4 block | HEK293 M3R non-induced, carbachol calcium Fluo-4; submaximal (EC20) carbachol stimulus; buffer wells 0%, carbachol control wells 100% | activity (percent), % at 10 µM | hit rate 20% among 1,900; call rule not given here;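 further: RGS4 induction absent so cells express M3R without RGS4; higher means more calcium signal and flags a non-specific hit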
# RGS4 inh ctr2: second counter-screen for RGS4 inhibitors: non-induced cells without carbachol | shares compounds with RGS4 block | HEK293 M3R/RGS4 non-induced, Fluo-4 calcium, no carbachol; normalised: buffer wells 0%, carbachol wells 100% | calcium response (agonist-mode artifact), % at 10 µM | hit rate 22% among 1,900 | AID 493001;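 active means duplicate-averaged calcium rise in uninduced cells above buffer wells' mean plus 5 SD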
# The depositor's hits bear a star; i = inactive; x = no result given.
SMILES,MrgX1 PAM,RGS4 block,MrgX1 antag,PHOSPHO1 block,RGS4 pot,MrgX1 agonist,RGS4 block valid,M3R Ca ctr,RGS4 inh ctr2
CC1=NN(c2ccccc2)C(=O)C1N=Nc1cccc(O)c1 (stereo not drawn),i,i,i,39,i,i,x,x,x
O=C(COc1ccccc1Cl)NCCNC(=O)c1cnccn1,i,i,i,24,i,i,x,x,x
O=C1/C(=C/c2cccnc2)Sc2ccccc21,i,7.9*,i,4,i,47*,42%*,46%*,32%*
CSc1nsc(SCC(=O)Nc2ccc(C(=O)O)cc2)n1,i,i,i,45,i,i,x,x,x
CC(=O)c1ccc(N2CCN(C(=O)CCC(=O)Nc3ccc4nc(N5CCN(C)CC5)cc(C)c4c3)CC2)cc1,i,i,i,4,i,i,x,x,x
CCOC(=O)c1sc(N2C(=O)C(O)=C(C(=O)c3ccc(C)o3)C2c2cccc([N+](=O)[O-])c2)nc1C (stereo not drawn),i,7.3*,i,x,i,i,24%*,i,i
N#Cc1ccc(-c2ccccc2)nc1SCC(=O)c1cccc(Cl)c1,i,i,i,-19,i,i,x,x,x
Cc1ccccc1-n1c(-c2ccncc2)n[nH]c1=S,i,i,i,-32,i,i,x,x,x
COC(=O)CSc1[nH]c2cc(C)ccc2c1[N+](=O)[O-],i,16*,i,26,i,i,44%*,i,i
COc1ccc(C2C3=C(CCCC3=O)NC3=C2C(=O)c2ccccc23)cc1 (stereo not drawn),i,11*,i,36,i,i,i,i,i
COc1cc(/C=C/C(=O)c2c(O)ccc3c(C)cc(=O)oc23)ccc1O,6.7*,i,i,-46,i,i,x,i,i
CCOc1ccc(CN(CC)C(=O)c2ccc3c(c2)[nH]c(=O)c(=O)n3CC)cc1OC,i,i,i,22,i,i,x,x,x
CCn1c(COc2ccccc2)nnc1SCC(=O)Nc1ccc(N2CCOCC2)cc1,i,i,i,32,i,i,x,x,x
Cc1cc(SCC(=O)NCC(c2cccs2)N2CCOCC2)c(C)cc1Br (stereo not drawn),i,i,i,x,i,i,x,x,x
O=[N+]([O-])c1cccc(N/N=C/c2cc([N+](=O)[O-])ccc2O)c1,i,i,i,-4,i,i,x,x,x
COc1ccc(-c2csc(Nc3cc(C)ccn3)n2)cc1OC,i,i,i,17,i,i,i,i,i
O=C(Nc1nc(-c2cccc3ccccc23)cs1)c1cnccn1,i,5.5*,i,-7,i,i,28%*,34%*,i
COc1ccc(N2CCN(Cc3nc(-c4ccccc4)no3)CC2)cc1,i,i,i,-10,i,i,x,x,x
CCOC(=O)CSC1=NC(=O)/C(=C/c2ccc(Br)cc2)S1,i,i,i,-18,i,i,x,36%*,i
Cc1ccc(C(=O)CC(SCC(=O)O)c2ccc([N+](=O)[O-])cc2)cc1 (stereo not drawn),i,6.3*,i,21,i,i,11%*,36%*,i
Cc1ccc(S(=O)(=O)N2CCc3ccccc3C2)cc1,i,i,i,1,i,i,x,x,x
